Tests used:
Cryptococcus neoformans [1] = assay: Antifungal activity against Cryptococcus neoformans 05-202523 after 48 to 72 hrs; format: functional
Method in brief: (§1)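 MFC: after the MIC read, 30-μl aliquots from each well without visible growth were plated onto Sabouraud dextrose agar and incubated at 35°C. Reading was at 48–72 h for yeasts and up to 7 days for molds. MFC was the lowest concentration with no colonies.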

Lichtheimia corymbifera = assay: Antifungal activity against Absidia corymbifera 04-200170 after 24 to 72 hrs by broth microdilution method; format: functional
Method in brief: (§2)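 Broth microdilution MIC per CLSI M27-A3 (yeasts) or M38-A2 (molds). RPMI 1640 with L-glutamine, without bicarbonate, buffered to pH 7.0 with 0.165 M MOPS. Final test range for the compounds was 0.175–87.5 μM. Incubation at 35°C with visual reading at 24–72 h. MIC was the lowest concentration giving 100% inhibition versus the growth control (azoles 50% or 100%, by organism). Each isolate was run in duplicate in two independent experiments.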

Scedosporium apiospermum = assay: Antifungal activity against Scedosporium apiospermum 05-203100 after 24 to 72 hrs by broth microdilution method; format: functional
Method in brief: (§3)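 Mold isolates subcultured on potato dextrose agar, then tested by CLSI M38-A2 broth microdilution in RPMI 1640 (L-glutamine, no bicarbonate) buffered to pH 7.0 with 0.165 M MOPS. Compounds were dissolved in water and tested at a final 0.175–87.5 μM. Plates were incubated at 35°C. MIC was read visually as the lowest concentration giving 100% inhibition versus the growth control. Each isolate was run in duplicate in two independent experiments.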

Candida albicans [2] = assay: Antifungal activity against Candida albicans ATCC 90028 after 48 to 72 hrs; format: functional; method in brief: as §1
Lomentospora prolificans = assay: Antifungal activity against Scedosporium prolificans 05-203060 after 24 to 72 hrs by broth microdilution method; format: functional; method in brief: as §3
Candida albicans [3] = assay: Antifungal activity against Candida albicans ATCC 90028 after 24 to 72 hrs by broth microdilution method; format: functional; method in brief: as §2
Candida parapsilosis [4] = assay: Antifungal activity against Candida parapsilosis ATCC 22019 after 24 to 72 hrs by broth microdilution method; format: functional; settings: Lodderomyces parapsilosis; method in brief: as §2
Aspergillus fumigatus [5] = assay: Antifungal activity against Aspergillus fumigatus ATCC 204305 after 24 to 72 hrs by broth microdilution method; format: functional; method in brief: as §2
Aspergillus terreus [6] = assay: Antifungal activity against Aspergillus terreus 05-202844 after 48 to 72 hrs; format: functional; method in brief: as §1
[7] = Antifungal activity against Exophiala jeanselmei 03-200268 after 24 to 72 hrs by broth microdilution method; format: functional; method in brief: as §2
[8] = Antifungal activity against Paecilomyces lilacinus 05-200601 after 24 to 72 hrs by broth microdilution method; format: functional; settings: Purpureocillium lilacinum; method in brief: as §3
Candida tropicalis = assay: Antifungal activity against Candida tropicalis 04-202361 after 24 to 72 hrs by broth microdilution method; format: functional; method in brief: as §2
Nakaseomyces glabratus [9] = assay: Antifungal activity against Candida glabrata 04-202345 after 24 to 72 hrs by broth microdilution method; format: functional; method in brief: as §2
[10] = test system: Cunninghamella bertholletiae; assay: Antifungal activity against Cunninghamella bertholletiae 99-12187 after 24 to 72 hrs by broth microdilution method; format: functional; method in brief: as §2
Rhizopus arrhizus [11] = assay: Antifungal activity against Rhizopus oryzae 05-203111 after 24 to 72 hrs by broth microdilution method; format: functional; method in brief: as §3
Pichia kudriavzevii [12] = assay: Antifungal activity against Candida krusei 04-202328 after 24 to 72 hrs by broth microdilution method; format: functional; method in brief: as §2
Pichia kudriavzevii [13] = assay: Antifungal activity against Candida krusei ATCC 6258 after 24 to 72 hrs by broth microdilution method; format: functional; method in brief: as §2
Pichia kudriavzevii [14] = assay: Antifungal activity against Candida krusei […] after 48 to 72 hrs; format: functional; method in brief: as §1
[15] = test system: Cryptococcus gattii species complex; assay: Antifungal activity against Cryptococcus gattii 05-200122 after 24 to 72 hrs by broth microdilution method; format: functional, Cryptococcus bacillisporus; method in brief: as §2
Fusarium solani = assay: Antifungal activity against Fusarium solani 04-203102 after 24 to 72 hrs by broth microdilution method; format: functional; method in brief: as §3
Rhizopus arrhizus [16] = assay: Antifungal activity against Rhizopus oryzae 05-203111 after 48 to 72 hrs; format: functional
Method in brief: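 After the broth microdilution MIC read, suspension from every well without visible growth was plated onto Sabouraud dextrose agar and incubated at 35°C, up to 7 days for molds. MFC was taken as the lowest drug concentration with no colonies.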

Aspergillus fumigatus [17] = assay: Antifungal activity against Aspergillus fumigatus 05-203114 after 24 to 72 hrs by broth microdilution method; format: functional; method in brief: as §2
Pichia kudriavzevii [18] = assay: Antifungal activity against Candida krusei 04-202328 after 48 to 72 hrs; format: functional
Method in brief: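 CLSI M27-A3 broth microdilution for yeasts in RPMI 1640 with L-glutamine and no bicarbonate, buffered with 0.165 M MOPS to pH 7.0. Compounds were dissolved in water and tested at 0.175–87.5 μM final, 35°C. MIC was read visually at 24–72 h as 100% inhibition versus growth control. For MFC, 30 μl from clear wells went onto SDA at 35°C for 48–72 h, reading the lowest concentration without colonies. Duplicates, two independent runs.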

Exophiala spinifera = assay: Antifungal activity against Exophiala spinifera 03-200803 after 24 to 72 hrs by broth microdilution method; format: functional; method in brief: as §3
Cryptococcus neoformans [19] = assay: Antifungal activity against Cryptococcus neoformans 05-202523 after 24 to 72 hrs by broth microdilution method; format: functional; method in brief: as §2
Candida parapsilosis [20] = assay: Antifungal activity against Candida parapsilosis 04-202398 after 24 to 72 hrs by broth microdilution method; format: functional; settings: Lodderomyces parapsilosis; method in brief: as §2
Candida albicans [21] = assay: Antifungal activity against Candida albicans ATCC 10231 after 24 to 72 hrs by broth microdilution method; format: functional; method in brief: as §2
Candida parapsilosis [22] = assay: Antifungal activity against Candida parapsilosis ATCC 22019 after 48 to 72 hrs; format: functional; settings: Lodderomyces parapsilosis; method in brief: as §1
Pichia kudriavzevii [23] = assay: Antifungal activity against Candida krusei ATCC 9258 after 24 to 72 hrs by broth microdilution method; format: functional; method in brief: as §2
Aspergillus terreus [24] = assay: Antifungal activity against Aspergillus terreus 05-202844 after 24 to 72 hrs by broth microdilution method; format: functional; method in brief: as §2
Aspergillus flavus [25] = assay: Antifungal activity against Aspergillus flavus 05-203758 after 24 to 72 hrs by broth microdilution method; format: functional; method in brief: as §2
Aspergillus flavus [26] = assay: Antifungal activity against Aspergillus flavus ATCC 204304 after 24 to 72 hrs by broth microdilution method; format: functional; method in brief: as §2
Cryptococcus neoformans [27] = assay: Antifungal activity against Cryptococcus neoformans ATCC 90112 after 24 to 72 hrs by broth microdilution method; format: functional; method in brief: as §2
Nakaseomyces glabratus [28] = assay: Antifungal activity against Candida glabrata 04-202345 after 48 to 72 hrs; format: functional; method in brief: as §1

In the case of `CC(C)CCc1cc[n+](CCCCCCCCCCCC[n+]2ccc(CCC(C)C)cc2)cc1.[Cl-].[Cl-]`, the MFC (Cryptococcus neoformans [1]) is reported as 47.3 µg/mL, the MIC (Lichtheimia corymbifera) is reported as greater than 47.3 µg/mL and the MIC (Scedosporium apiospermum) is reported as 11.8 µg/mL. It also gave an MFC (Candida albicans [2]) of 5.9 µg/mL, an MIC (Lomentospora prolificans) of 2.96 µg/mL and an MIC (Candida albicans [3]) of 2.96 µg/mL. The MIC (Candida parapsilosis [4]) was 1.48 µg/mL, the MIC (Aspergillus fumigatus [5]) was greater than 47.3 µg/mL and the MFC (Aspergillus terreus [6]) was 5.9 µg/mL. It also gave an MIC [7] of 2.96 µg/mL, an MIC [8] greater than 47.3 µg/mL and an MIC (Candida tropicalis) of 2.96 µg/mL. For the same molecule, the MIC (Nakaseomyces glabratus [9]) was 1.48 µg/mL, the MIC [10] was greater than 47.3 µg/mL and the MIC (Rhizopus arrhizus [11]) was 5.9 µg/mL. It also gave an MIC (Pichia kudriavzevii [12]) of 23.7 µg/mL, an MIC (Pichia kudriavzevii [13]) of 23.7 µg/mL and an MFC (Pichia kudriavzevii [14]) of 23.7 µg/mL. The MIC [15] was 1.48 µg/mL, the MIC (Fusarium solani) was 47.3 µg/mL and the MFC (Rhizopus arrhizus [16]) was 23.7 µg/mL. The MIC (Aspergillus fumigatus [17]) was greater than 47.3 µg/mL, the MFC (Pichia kudriavzevii [18]) was 47.3 µg/mL and the MIC (Exophiala spinifera) was 1.48 µg/mL. The MIC (Cryptococcus neoformans [19]) was 11.8 µg/mL, the MIC (Candida parapsilosis [20]) was greater than 47.3 µg/mL and the MIC (Candida albicans [21]) was 2.96 µg/mL. It also gave an MFC (Candida parapsilosis [22]) of 2.96 µg/mL, an MIC (Pichia kudriavzevii [23]) of 11.8 µg/mL and an MIC (Aspergillus terreus [24]) of 2.96 µg/mL. The MIC (Aspergillus flavus [25]) was greater than 47.3 µg/mL, the MIC (Aspergillus flavus [26]) was greater than 47.3 µg/mL and the MIC (Cryptococcus neoformans [27]) was 2.96 µg/mL. For the same molecule, the MFC (Nakaseomyces glabratus [28]) was 5.9 µg/mL.

From ChEMBL document CHEMBL1629527, “In vitro antifungal activities of bis(alkylpyridinium)alkane compounds against pathogenic yeasts and molds” (Antimicrob Agents Chemother, 2010)
